What was measured:
Settings in all cases: stereoisomer not certain
UniProt Q8VGC6 = target: T1, UniProt Q8VGC6
T1 sequence (whole entry): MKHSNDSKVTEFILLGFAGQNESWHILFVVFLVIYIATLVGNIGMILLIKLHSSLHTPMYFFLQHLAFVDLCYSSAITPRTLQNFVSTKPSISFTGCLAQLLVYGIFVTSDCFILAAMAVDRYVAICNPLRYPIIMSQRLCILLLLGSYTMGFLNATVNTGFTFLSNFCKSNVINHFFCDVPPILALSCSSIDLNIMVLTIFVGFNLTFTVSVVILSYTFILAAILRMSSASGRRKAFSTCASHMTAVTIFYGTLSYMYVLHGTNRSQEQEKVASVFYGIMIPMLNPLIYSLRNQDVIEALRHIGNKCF
How it was run: (§1)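 Whether a receptor–molecule pair is responsive (active) rests on the original authors' judgment that its measured signal was statistically different from baseline. Pairs without that judgment are non-responsive (inactive). Sources used varied assay methods, commonly transient luciferase assays in mammalian cell lines.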

UniProt Q8VG28 = target: UniProt Q8VG28
Chain of UniProt Q8VG28 (Q8VG28 as listed by the source): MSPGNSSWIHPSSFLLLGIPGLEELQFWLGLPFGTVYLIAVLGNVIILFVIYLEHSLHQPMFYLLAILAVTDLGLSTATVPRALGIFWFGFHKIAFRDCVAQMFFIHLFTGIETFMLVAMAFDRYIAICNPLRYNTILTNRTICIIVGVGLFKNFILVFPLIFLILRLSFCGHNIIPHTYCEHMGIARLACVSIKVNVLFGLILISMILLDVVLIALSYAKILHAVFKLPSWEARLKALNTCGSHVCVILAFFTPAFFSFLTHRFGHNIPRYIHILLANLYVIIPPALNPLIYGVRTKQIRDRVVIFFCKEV
How it was run: as §1

UniProt Q8VG49 = target: T2, UniProt Q8VG49
T2 sequence (whole entry): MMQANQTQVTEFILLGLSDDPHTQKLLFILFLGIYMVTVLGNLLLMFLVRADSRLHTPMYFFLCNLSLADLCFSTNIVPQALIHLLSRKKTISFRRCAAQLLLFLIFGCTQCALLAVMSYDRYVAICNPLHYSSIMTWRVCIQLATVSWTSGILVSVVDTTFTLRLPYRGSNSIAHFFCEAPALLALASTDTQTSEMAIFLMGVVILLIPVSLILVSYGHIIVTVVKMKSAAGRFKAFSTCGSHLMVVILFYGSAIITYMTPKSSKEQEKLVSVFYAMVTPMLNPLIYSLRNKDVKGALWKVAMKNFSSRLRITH
How it was run: as §1

UniProt Q8VG77 = target: T3, UniProt Q8VG77
T3 sequence (whole entry): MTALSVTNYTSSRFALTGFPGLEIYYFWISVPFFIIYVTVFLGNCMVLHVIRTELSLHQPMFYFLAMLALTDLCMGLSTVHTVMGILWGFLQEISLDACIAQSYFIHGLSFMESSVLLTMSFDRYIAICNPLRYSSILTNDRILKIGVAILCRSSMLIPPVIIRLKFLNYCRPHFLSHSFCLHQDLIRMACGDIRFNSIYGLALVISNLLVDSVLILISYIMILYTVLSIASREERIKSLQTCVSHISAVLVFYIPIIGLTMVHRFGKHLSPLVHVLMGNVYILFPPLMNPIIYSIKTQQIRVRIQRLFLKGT
How it was run: as §1

UniProt Q8VG96 = target: T4, UniProt Q8VG96
T4 sequence (whole entry): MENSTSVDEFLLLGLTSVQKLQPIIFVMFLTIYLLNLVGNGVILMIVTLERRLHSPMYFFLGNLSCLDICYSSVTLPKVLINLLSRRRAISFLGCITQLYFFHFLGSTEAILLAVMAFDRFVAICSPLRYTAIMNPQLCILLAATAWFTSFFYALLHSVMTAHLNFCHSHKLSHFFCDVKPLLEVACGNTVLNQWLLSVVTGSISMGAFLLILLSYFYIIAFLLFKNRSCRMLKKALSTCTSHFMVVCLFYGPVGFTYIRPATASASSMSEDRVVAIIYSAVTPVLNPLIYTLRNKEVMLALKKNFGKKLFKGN
How it was run: as §1

UniProt Q8VGD7 = target: T5, UniProt Q8VGD7
T5 sequence (whole entry): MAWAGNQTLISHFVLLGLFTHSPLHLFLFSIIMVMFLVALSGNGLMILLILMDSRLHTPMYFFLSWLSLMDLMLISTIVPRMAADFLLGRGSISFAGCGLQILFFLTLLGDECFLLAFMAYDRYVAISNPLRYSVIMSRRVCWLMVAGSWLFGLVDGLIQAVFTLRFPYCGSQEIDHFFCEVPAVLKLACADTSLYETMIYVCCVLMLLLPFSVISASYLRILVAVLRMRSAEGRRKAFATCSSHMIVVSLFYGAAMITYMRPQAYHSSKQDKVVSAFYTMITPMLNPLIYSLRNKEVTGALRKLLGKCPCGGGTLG
How it was run: as §1

UniProt Q8VGH1 = target: T6, UniProt Q8VGH1
T6 sequence (whole entry): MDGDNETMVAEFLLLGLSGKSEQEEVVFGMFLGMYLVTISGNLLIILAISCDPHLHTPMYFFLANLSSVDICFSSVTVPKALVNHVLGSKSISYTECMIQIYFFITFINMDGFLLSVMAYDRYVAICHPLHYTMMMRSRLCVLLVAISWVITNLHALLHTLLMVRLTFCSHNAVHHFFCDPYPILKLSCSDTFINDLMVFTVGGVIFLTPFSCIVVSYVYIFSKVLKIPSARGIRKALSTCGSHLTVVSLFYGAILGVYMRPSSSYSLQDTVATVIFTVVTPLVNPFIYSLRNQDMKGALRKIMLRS
How it was run: as §1

UniProt Q8VGJ1 = target: T7, UniProt Q8VGJ1
T7 sequence (whole entry): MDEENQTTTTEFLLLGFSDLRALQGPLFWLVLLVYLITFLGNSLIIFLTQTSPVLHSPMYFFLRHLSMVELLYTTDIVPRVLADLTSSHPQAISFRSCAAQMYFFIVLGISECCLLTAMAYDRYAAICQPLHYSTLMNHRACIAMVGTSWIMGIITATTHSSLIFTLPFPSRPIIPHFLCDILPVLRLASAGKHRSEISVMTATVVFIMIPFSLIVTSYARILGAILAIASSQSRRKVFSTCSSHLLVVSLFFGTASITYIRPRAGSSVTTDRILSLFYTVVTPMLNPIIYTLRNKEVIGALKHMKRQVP
How it was run: as §1

UniProt Q8VGJ5 = target: T8, UniProt Q8VGJ5
T8 sequence (whole entry): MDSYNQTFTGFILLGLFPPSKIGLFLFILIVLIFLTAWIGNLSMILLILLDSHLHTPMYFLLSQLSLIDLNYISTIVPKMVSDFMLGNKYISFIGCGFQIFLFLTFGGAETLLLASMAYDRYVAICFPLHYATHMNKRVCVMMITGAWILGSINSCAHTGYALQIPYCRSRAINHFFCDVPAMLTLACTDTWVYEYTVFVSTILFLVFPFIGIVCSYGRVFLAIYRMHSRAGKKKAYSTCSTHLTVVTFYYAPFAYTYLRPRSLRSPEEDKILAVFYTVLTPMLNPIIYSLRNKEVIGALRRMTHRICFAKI
How it was run: as §1

UniProt Q8VGL0 = target: T9, UniProt Q8VGL0
T9 sequence (whole entry): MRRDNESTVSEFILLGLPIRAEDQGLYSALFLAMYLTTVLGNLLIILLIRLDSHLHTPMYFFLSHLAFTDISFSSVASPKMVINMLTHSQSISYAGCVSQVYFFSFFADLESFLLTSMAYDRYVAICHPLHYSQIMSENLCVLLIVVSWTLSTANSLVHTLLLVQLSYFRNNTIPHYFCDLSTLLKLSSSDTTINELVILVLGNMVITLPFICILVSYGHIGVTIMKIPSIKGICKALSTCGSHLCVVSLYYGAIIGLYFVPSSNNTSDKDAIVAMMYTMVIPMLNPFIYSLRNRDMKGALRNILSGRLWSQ
How it was run: as §1

UniProt Q8VGL7 = target: T10, UniProt Q8VGL7
T10 sequence (whole entry): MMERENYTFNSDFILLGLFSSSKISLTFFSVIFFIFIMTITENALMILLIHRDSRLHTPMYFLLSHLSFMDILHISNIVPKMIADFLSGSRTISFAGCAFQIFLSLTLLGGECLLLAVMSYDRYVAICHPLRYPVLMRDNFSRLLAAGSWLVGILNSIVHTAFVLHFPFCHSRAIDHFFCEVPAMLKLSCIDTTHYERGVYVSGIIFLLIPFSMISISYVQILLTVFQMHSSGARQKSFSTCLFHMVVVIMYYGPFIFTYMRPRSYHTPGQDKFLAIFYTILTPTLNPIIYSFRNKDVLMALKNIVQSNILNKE
How it was run: as §1

UniProt Q8VG27 = target: T11, UniProt Q8VG27
T11 sequence (whole entry): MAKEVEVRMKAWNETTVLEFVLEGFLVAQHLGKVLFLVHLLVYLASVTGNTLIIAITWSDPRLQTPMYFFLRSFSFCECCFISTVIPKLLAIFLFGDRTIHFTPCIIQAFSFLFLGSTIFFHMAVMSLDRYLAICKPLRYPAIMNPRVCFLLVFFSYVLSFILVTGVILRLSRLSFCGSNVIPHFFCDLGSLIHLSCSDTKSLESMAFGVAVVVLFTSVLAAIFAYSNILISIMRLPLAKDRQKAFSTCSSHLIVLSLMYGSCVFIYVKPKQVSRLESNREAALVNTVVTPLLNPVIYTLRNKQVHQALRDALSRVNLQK
How it was run: as §1

UniProt Q8VG53 = target: T12, UniProt Q8VG53
T12 sequence (whole entry): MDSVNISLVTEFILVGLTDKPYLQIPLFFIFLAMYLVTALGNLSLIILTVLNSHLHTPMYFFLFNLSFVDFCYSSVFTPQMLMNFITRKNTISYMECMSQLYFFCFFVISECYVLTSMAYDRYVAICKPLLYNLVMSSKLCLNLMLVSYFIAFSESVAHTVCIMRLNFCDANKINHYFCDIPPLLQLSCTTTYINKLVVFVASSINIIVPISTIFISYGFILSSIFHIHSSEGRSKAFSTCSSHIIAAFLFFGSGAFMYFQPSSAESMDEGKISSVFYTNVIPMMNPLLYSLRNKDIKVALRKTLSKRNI
How it was run: as §1

UniProt Q8VG64 = target: T13, UniProt Q8VG64
T13 sequence (whole entry): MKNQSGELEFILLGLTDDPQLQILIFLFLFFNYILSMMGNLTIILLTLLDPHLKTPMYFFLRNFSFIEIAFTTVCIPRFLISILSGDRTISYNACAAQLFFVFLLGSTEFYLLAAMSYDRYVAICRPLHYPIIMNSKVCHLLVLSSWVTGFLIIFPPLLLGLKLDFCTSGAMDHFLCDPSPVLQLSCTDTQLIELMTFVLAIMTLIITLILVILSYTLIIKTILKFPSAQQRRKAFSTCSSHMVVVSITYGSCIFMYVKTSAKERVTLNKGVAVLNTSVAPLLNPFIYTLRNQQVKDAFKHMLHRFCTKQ
How it was run: as §1

UniProt Q8VGB9 = target: T14, UniProt Q8VGB9
T14 sequence (whole entry): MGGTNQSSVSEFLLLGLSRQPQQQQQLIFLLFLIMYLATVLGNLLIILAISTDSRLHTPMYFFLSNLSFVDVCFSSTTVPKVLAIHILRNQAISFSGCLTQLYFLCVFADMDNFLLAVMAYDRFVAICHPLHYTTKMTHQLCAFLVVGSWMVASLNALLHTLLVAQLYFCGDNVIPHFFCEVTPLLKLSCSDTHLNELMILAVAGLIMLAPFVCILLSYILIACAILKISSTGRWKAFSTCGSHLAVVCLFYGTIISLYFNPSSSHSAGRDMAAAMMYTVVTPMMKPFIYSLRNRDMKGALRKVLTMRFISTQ
How it was run: as §1

UniProt Q8VGJ3 = target: T15, UniProt Q8VGJ3
T15 sequence (whole entry): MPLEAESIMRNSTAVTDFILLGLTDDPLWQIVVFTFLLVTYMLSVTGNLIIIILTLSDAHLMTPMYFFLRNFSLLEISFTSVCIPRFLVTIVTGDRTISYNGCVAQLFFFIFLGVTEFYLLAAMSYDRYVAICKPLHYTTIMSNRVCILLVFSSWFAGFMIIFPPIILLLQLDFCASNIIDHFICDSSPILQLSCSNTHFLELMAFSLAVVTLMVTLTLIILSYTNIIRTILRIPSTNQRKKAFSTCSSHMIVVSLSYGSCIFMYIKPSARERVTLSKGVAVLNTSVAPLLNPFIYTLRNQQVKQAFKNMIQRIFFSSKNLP
How it was run: as §1

Measured: odorant receptor agonist call;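 note: active if original authors judged signal statistically different from baseline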

CCCC(=O)OCC
inactive: UniProt Q8VGC6

CC(O)c1ccccc1 (stereo not given)
inactive: UniProt Q8VGC6

CCCC(C)=O
not listed: UniProt Q8VG27 | UniProt Q8VG53 | UniProt Q8VG64 | UniProt Q8VGB9 | UniProt Q8VGJ3
inactive: all other assays above

O=C(O)CCCCCC(=O)O
inactive: UniProt Q8VG28

O=C(O)CCCCBr
inactive: UniProt Q8VG28

C=CC(C)=CCC=C(C)CCC=C(C)C
inactive: UniProt Q8VG27 | UniProt Q8VG53 | UniProt Q8VG64 | UniProt Q8VGB9 | UniProt Q8VGC6 | UniProt Q8VGJ3 | UniProt Q8VGL0

CCC(=O)OC(C)(C)C
inactive: UniProt Q8VGC6

CCCCCC(C)(C)O
inactive: UniProt Q8VGC6

CCCCCCC(=O)[O-].[H+]
not listed: UniProt Q8VG27 | UniProt Q8VG53 | UniProt Q8VG64 | UniProt Q8VGB9 | UniProt Q8VGJ3
inactive: all other assays above
